From PubChem BioAssay
KCNK9 block: human KCNK9 channel inhibition; Q9NPC2; HEK293 KCNK9, FluxOR thallium flux fluorescence; stronger effect = lower value; B-score at 10 µM; 1.2% of 310,000 active; AID 488922;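 active means ratio B-score over 3 SD below the library mean, with starting fluorescence within 5 SD of its mean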;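 further: negative B-score means less thallium flux so channel inhibition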
KCNQ1 block: inhibitors of human KCNQ1 potassium channel | P51787 | B-score at 10 µM | CHO-K1 KCNQ1, FluxOR thallium flux fluorescence; stronger effect = higher value | AID 2642 | 1.3% of 310,000 active;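 active means compounds whose thallium flux B-score, printed positive for inhibition, exceeds three library SD while starting fluorescence stays within three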;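 further: channel opened by potassium depolarization with thallium stimulus after 20 min compound exposure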
hERG rescue: hERG (human) protection from proarrhythmic block | Q12809 | CHO-hERG, FluxOR thallium flux, dofetilide IC70 present | activation (rescue from dofetilide block), less the hit threshold, % at 10 µM | 0.51% of 310,000 active | AID 1511;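 active means activation above the mean of controls blocked by dofetilide plus 5 SD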;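 further: thallium influx through hERG after potassium depolarization seen as dye fluorescence rise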
KCNK3 inh: human KCNK3 channel inhibition, primary screen | B-score at 10 µM | 0.84% of 340,000 active | CHO-KCNK3 thallium flux, FluxOR fluorescence; stronger effect = lower value;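 active means B-score under library mean minus 4 SD, starting fluorescence ratio at most library mean plus 5 SD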;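 further: more negative B-score means stronger inhibition of thallium flux through KCNK3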
Kir21 block: blocks the mouse Kir2.1 inward-rectifier potassium channel | P35561 | B-score at 10 µM | 0.85% of 310,000 active | HEK293-Kir2.1, FluxOR thallium flux fluorescence; stronger effect = lower value;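 active means fluorescence ratio B-score at or below minus 3 SD of library scores, with starting-brightness B-score within 2 SD, cut at about -4.2 in these data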;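 further: channel flux triggered by added potassium and thallium sulfate stimulus; B-score of peak minus minimum fluorescence over baseline after thallium stimulus; more negative B-score means stronger Kir2.1 block with less thallium influx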
Target sequence (P35561 whole entry, looked up): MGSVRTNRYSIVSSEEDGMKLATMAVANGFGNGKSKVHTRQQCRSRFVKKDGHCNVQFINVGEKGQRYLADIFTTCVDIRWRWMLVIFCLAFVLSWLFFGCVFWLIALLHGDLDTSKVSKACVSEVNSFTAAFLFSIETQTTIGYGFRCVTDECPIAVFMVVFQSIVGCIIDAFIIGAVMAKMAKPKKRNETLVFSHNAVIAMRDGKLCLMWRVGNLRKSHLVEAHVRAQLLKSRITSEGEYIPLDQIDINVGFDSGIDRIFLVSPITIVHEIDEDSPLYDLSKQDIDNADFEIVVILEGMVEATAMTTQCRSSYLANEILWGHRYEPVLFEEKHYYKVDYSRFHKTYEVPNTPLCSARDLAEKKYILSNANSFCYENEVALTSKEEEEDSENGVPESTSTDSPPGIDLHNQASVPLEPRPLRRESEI
KCNQ1 act: human KCNQ1 channel potentiation or activation. P51787. B-score at 10 µM. 0.35% of 310,000 active. CHO-K1 KCNQ1, thallium flux FluxOR fluorescence; stronger effect = higher value;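 active means fluorescence ratio B-score, a plate-corrected score, at least three library SD, with initial intensity B-score within 5 SD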
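Assay system: stable KCNQ1 CHO-K1 line; medium: assay buffer, equal DMSO in all wells; timing: 90 min dye loading and 20 min compound exposure, both at room temperature; technique: kinetic FluxOR thallium fluorescence, 10-s 1-Hz baseline, 110-s post-stimulus read; read-out basis: B score of baseline-normalized fluorescence ratio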
KCNK9 inh conf: confirmation of human KCNK9 potassium channel inhibitors; shares compounds with KCNK9 block; HEK293 KCNK9 cells, FluxOR thallium flux fluorescence; 43% of 4,900 active; inhibition, % at 10 µM; AID 492992;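 active means thallium signal inhibited by more than 5 SD of the compound-free buffer control wells, on both duplicate plates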;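 further: 0% = assay buffer control wells without compound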
Kir21 sel: selectivity of KCNK9 modulators against mouse Kir2.1 | shares compounds with KCNK9 block | Kir2.1 cells, FluxOR thallium flux fluorescence | inhibition, % at 10 µM | 4% of 4,900 active | AID 492993;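 active means thallium signal drop more than 5 SD beyond the mean of the no-compound control wells, seen in both duplicate plates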;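 further: signal is fluorescence rise after thallium addition divided by baseline fluorescence; plate controls were assay buffer only for no effect and full block by chlorpromazine control for full effect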
KCNK9 uninduced: non-induced cell nonspecific activity of KCNK9 modulators; shares compounds with KCNK9 block; non-induced KCNK9-HEK293, FluxOR thallium flux; inhibition, % at 10 µM; 40% of 4,900 active; AID 492997;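 active means thallium signal drop beyond 5 SD of the untreated control mean, on both duplicate plates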;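 further: plate controls were buffer only IC0 wells for no effect and SID17386958 at its maximal inhibitory level for full effect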
* = called active by the depositor; i = inactive; nt = not tested or not shown. Hits are enriched below; roughly 3.8% of the tested compounds scored in any of these assays.

SMILES	KCNK9 block	KCNQ1 block	hERG rescue	KCNK3 inh	Kir21 block	KCNQ1 act	KCNK9 inh conf	Kir21 sel	KCNK9 uninduced
COc1ccc(Cl)cc1NC(=O)CN(C)C(C)C(=O)NC(=O)NC1CCCCC1 (centres undefined)	i	i	-16	i	0.94	i	i	i	i
Cc1ccc(O)c(C(=O)CC(=O)c2ccc(C(C)(C)C)cc2)c1	i	i	-7	i	0.24	i	i	i	i
COC(=O)c1ccccc1N/C=C/C(=O)c1ccc(Br)cc1	-12*	i	-4	i	-1.8	i	43%*	i	38%*
COc1ccccc1-c1nc(C#N)c(N2CCc3ccccc3C2)o1	-21*	i	-15	-13*	-0.41	i	67%*	i	i
O=C(Nc1nc(-c2cccs2)c(-c2ccccc2)s1)c1ccco1	-9*	i	-16	i	0.11	i	62%*	i	26%*
Cc1ccc(C)n1-c1nn(S(=O)(=O)c2ccccc2)c2cccc(F)c12	-15*	i	-3	i	0.93	i	58%*	i	42%*
Cc1c(C(=O)OCC(=O)Nc2c(C)n(C)n(-c3ccccc3)c2=O)oc2ccccc12	i	i	-11	i	-1.9	i	nt	nt	nt
COc1ccc(C(C)=O)cc1COc1ccc(-n2cnnn2)cc1	i	i	-7	i	-1.3	i	nt	nt	nt
O=C(CN1CCN(c2ccccc2Cl)CC1)NC1CCCc2ccccc21 (centres undefined)	i	i	-10	i	0.3	i	i	i	i
Cc1ccc(NS(=O)(=O)c2cccc(C(=O)NCC(c3ccc(F)cc3)N3CCOCC3)c2)cc1 (centres undefined)	i	i	-14	i	-0.95	i	nt	nt	nt
c1ccc(CN2CCN(c3nc(-c4ccccc4)nc4ccccc34)CC2)cc1	-17*	i	-9	i	0.9	i	34%*	i	28%*
N#C/C(=C/c1ccc(CNC(=O)C(=O)Nc2cc(Cl)cc(Cl)c2)o1)C(=O)NCc1cccnc1	-10*	i	-8	i	0.16	i	i	i	i
Oc1c(CN2CCOCC2)cc(CN2CCOCC2)c(O)c1CN1CCOCC1	nt	nt	nt	i	nt	nt	nt	nt	nt
CN1CCN(CCCNc2c(C=O)c(=O)[nH]c3ccccc23)CC1	i	i	-9	i	0.67	i	nt	nt	nt
CC(C)c1ccccc1-n1c(SCc2cc(=O)oc3ccc4ccccc4c23)nnc1-c1cccnc1	-11*	i	-17	i	-1.7	i	50%*	i	i
O=C(CN(c1cccc(C(F)(F)F)c1)S(=O)(=O)c1ccc(Cl)c([N+](=O)[O-])c1)NCc1ccccc1Cl	-8.3*	i	-8	i	0.08	i	42%*	i	36%*
COc1ccc(-c2csc(NC(=O)CSc3nc(C)cs3)n2)cc1	i	i	-8	i	-0.96	i	nt	nt	nt
Cc1cc(S(=O)(=O)N2CCCC(N(C)CCc3ccccn3)C2)c(C)cc1Cl (centres undefined)	i	i	-17	i	-4.2	i	i	i	i
Cc1ccc(N(Cc2ccccc2)C(=O)c2cc(S(=O)(=O)N3CCOCC3)ccc2F)cc1	nt	nt	nt	i	nt	nt	nt	nt	nt
COc1ccc(/C=N/NC(=O)CSc2nnc(CCCc3ccc(OC)c(C)c3)o2)cc1	i	i	-16	i	1.9	i	i	i	i
COc1ccc(C(=O)c2nccc3ccccc23)cc1	i	i	-10	i	-0.2	i	nt	nt	nt
COC(=O)c1ccccc1CON1C(=O)C(C)(C)N(OCc2ccccc2C(=O)OC)C(=O)C1(C)C	i	i	-10	i	0.58	i	i	i	i
CCOC(=O)c1ccc(Nc2ncnc3ccc(C)cc23)cc1	i	i	-9	i	-0.98	i	nt	nt	nt
COc1ccc(N2CCN(Cc3csc(C)c3-c3ccc(C)cc3)CC2)cc1	i	i	-3	i	0.04	i	i	i	i
O=C(CN1CCN(c2cccc(Cl)c2)CC1)NC1CCCc2ccccc21 (centres undefined)	i	i	-14	i	-1.8	i	i	i	i
SMILES	KCNK9 block	KCNQ1 block	hERG rescue	KCNK3 inh	Kir21 block	KCNQ1 act	KCNK9 inh conf	Kir21 sel	KCNK9 uninduced
Cc1cccc(N2CCN(C(=O)C3(S(=O)(=O)c4ccc(Cl)cc4)CC3)CC2)c1C	i	i	-11	i	0.35	i	nt	nt	nt
Cc1ccc(C(CC(=O)O)NC(=O)CN2C(=O)c3ccccc3C2=O)cc1 (centres undefined)	i	i	-2	i	0.48	i	nt	nt	nt
CCCCCCn1nc(C(=O)N(CCOC)c2c(N)n(CCCC)c(=O)[nH]c2=O)c2ccccc2c1=O	i	i	-11	i	0.88	i	nt	nt	nt
CCn1nc([N+](=O)[O-])c(C(C#N)c2nc3cc(C(F)(F)F)ccc3s2)c(Cl)c1=O (centres undefined)	i	i	-9	i	-5.5*	i	i	i	i
O=C(C1CCCN(S(=O)(=O)c2cccc3cccnc23)C1)N1CCc2ccccc21 (centres undefined)	i	i	-12	i	1.5	i	i	i	i
CC(Nc1ccc2ccccc2c1)C(=O)N/N=C/c1ccncc1 (centres undefined)	nt	nt	nt	i	nt	nt	nt	nt	nt
CC(=O)c1cccc(NCC(=O)Nc2cccc(S(=O)(=O)N3CCCCC3)c2)c1	i	i	-14	i	1.1	i	nt	nt	nt
CCOc1cc(/C=N/O)cc(Br)c1OCC(=O)NCc1ccccc1	i	i	-3	i	-1.2	i	nt	nt	nt
COc1ccc(N=C(c2ccccc2)c2c(C)[nH]n(-c3ccccc3)c2=O)c(OC)c1	i	6*	-16	i	-0.7	i	i	i	32%*
O=[N+]([O-])c1ccc2[nH]c(=S)sc2c1	nt	nt	nt	i	nt	nt	nt	nt	nt
O=C(NNC1=NCCC1)C1CC1	i	i	-4	i	3.2	i	nt	nt	nt
CSc1ccc(C(=O)C2CCCN(Cc3cccn3-c3cccnc3)C2)cc1 (centres undefined)	i	i	-1	i	-3.3	i	i	i	i
Cc1ccc(N2C(=O)c3ccccc3NC2c2ccccc2O)cc1 (centres undefined)	i	i	-1	i	1.3	i	nt	nt	nt
CC(C)c1ccc(NC(=S)N2CCCC(c3ccc(F)cc3)=N2)cc1	i	i	-6	i	0.17	i	nt	nt	nt
CC(C)c1cc(CN2CCN(CCC#N)CC2)cc(C(C)C)c1O	i	i	-2	i	1.2	i	i	i	i
NC(N)=Nc1ccc(C=C2C=Cc3ccccc32)cc1	nt	nt	nt	i	nt	nt	nt	nt	nt
C[C@@H](CSc1ccccc1)CN1CC[C@H](C(C)(C)C)CCC1=O	i	i	-10	i	-5.3*	i	i	i	i
